In ChEMBL document CHEMBL4043131, “New prodrugs of two pyrimidine acyclic nucleoside phosphonates: Synthesis and antiviral activity” (Bioorg Med Chem, 2017):
Calls of active or inactive are those of the source. No cut-off for these calls is given here.

Experiments:
Human alphaherpesvirus 1 [1] = assay: Antiviral activity against wild type Herpes simplex virus 1 KOS infected in HEL cells assessed as inhibition of virus-induced cytopathic effect; type: functional, cell-based; details: Human alphaherpesvirus 1, KOS
Human alphaherpesvirus 2 = assay: Antiviral activity against Herpes simplex virus 2 G infected in HEL cells assessed as inhibition of virus-induced cytopathic effect; type: functional, cell-based; details: Human alphaherpesvirus 2, strain G
Procedure, shortened: (§1)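 Confluent cell monolayers were infected with 100 CCID50 of virus (1 CCID50 = dose infecting 50% of cultures) and incubated with varying compound concentrations. Cytopathicity was scored once complete in untreated infected controls.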

Human alphaherpesvirus 1 [2] = assay: Antiviral activity against thymidine kinase-deficient ACV-resistant Herpes simplex virus 1 KOS infected in HEL cells assessed as inhibition of virus-induced cytopathic effect; type: functional, cell-based; details: Human alphaherpesvirus 1, KOS
Human alphaherpesvirus 3 [3] = assay: Antiviral activity against wild type thymidine kinase expressing Varicella-Zoster virus Oka infected in HEL cells assessed as inhibition of virus-induced plaque formation; type: functional, cell-based; details: Human alphaherpesvirus 3, Oka
Procedure, shortened: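 Confluent HEL cultures were inoculated with 20 PFU of VZV and incubated with varying compound concentrations. Plaques were counted once formation was complete in untreated infected controls.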

Human alphaherpesvirus 3 [4] = assay: Antiviral activity against wild type thymidine kinase-deficient Varicella-Zoster virus 07-1 infected in HEL cells assessed as inhibition of virus-induced plaque formation; type: functional, cell-based; details: Human alphaherpesvirus 3, 07-1, HEL
Procedure, shortened: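 HEL fibroblast monolayers were infected with 20 PFU of VZV and kept with varying compound concentrations. Plaques were counted once formation was complete in untreated infected controls.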

Human betaherpesvirus 5 [5] = assay: Antiviral activity against Human cytomegalovirus AD169 infected in HEL cells assessed as inhibition of virus-induced cytopathic effect; type: functional, cell-based; details: Human betaherpesvirus 5, AD169, HEL; procedure, shortened: as §1
Human betaherpesvirus 5 [6] = assay: Antiviral activity against Human cytomegalovirus Davis infected in HEL cells assessed as inhibition of virus-induced cytopathic effect; type: functional, cell-based; details: Human betaherpesvirus 5, Davis; procedure, shortened: as §1
Vaccinia virus = assay: Antiviral activity against Vaccinia virus Lederle infected in HEL cells assessed as inhibition of virus-induced cytopathic effect; type: functional, cell-based; details: Orthopoxvirus vaccinia
HEL = assay: (§2) Cytotoxicity against HEL cells assessed as reduction in cell growth after 3 days by coulter counter method; type: cell-based; details: human, hel, 72 h
Procedure, shortened: (§3)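 HEL cells were seeded at 5 × 10³ cells/well and grown for 24 h, then given medium containing graded compound concentrations. After 3 days at 37 °C, cells were counted by Coulter counter.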

[7] = test system: Vesicular stomatitis virus; assay: Antiviral activity against Vesicular stomatitis virus infected in HEL cells assessed as inhibition of virus-induced cytopathic effect; type: functional, cell-based
Coxsackievirus B4 = assay: Antiviral activity against Coxsackie virus B4 infected in human HeLA cells assessed as inhibition of virus-induced cytopathic effect; type: functional, cell-based; procedure, shortened: as §1
[8] = Antiviral activity against Respiratory syncytial virus A strain long infected in human HeLA cells assessed as inhibition of virus-induced cytopathic effect; type: functional, cell-based; procedure, shortened: as §1
Human respirovirus 3 = assay: Antiviral activity against Parainfluenza virus 3 infected in African green monkey Vero cells assessed as inhibition of virus-induced cytopathic effect; type: functional; procedure, shortened: as §1
[9] = test system: Mammalian orthoreovirus 1; assay: Antiviral activity against Reovirus-1 infected in African green monkey Vero cells assessed as inhibition of virus-induced cytopathic effect; type: functional; procedure, shortened: as §1
Sindbis virus = assay: Antiviral activity against Sindbis virus infected in African green monkey Vero cells assessed as inhibition of virus-induced cytopathic effect; type: functional; procedure, shortened: as §1
Punta Toro virus = assay: Antiviral activity against Punta Toro virus infected in African green monkey Vero cells assessed as inhibition of virus-induced cytopathic effect; type: functional; procedure, shortened: as §1
Feline coronavirus = assay: Antiviral activity against Feline coronavirus infected in CRFK cells assessed as inhibition of virus-induced cytopathic effect; type: functional, cell-based
[10] = Selectivity index, ratio of CC50 for HEL cells to EC50 for Human cytomegalovirus AD169 infected in HEL cells; type: toxicity, cell-based; details: read-out: Ratio CC50/EC50
[11] = Selectivity index, ratio of CC50 for HEL cells to EC50 for wild type Herpes simplex virus 1 KOS infected in HEL cells; type: toxicity, cell-based; details: human, read-out: Ratio CC50/EC50
Procedure, shortened: (§4)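 EC50 is the concentration halving cytopathicity in HEL cells infected with 100 CCID50 HSV. […] Cells were counted by Coulter counter, and CC50 was read from plots of cell number (% of untreated) versus concentration. SI = CC50/EC50.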

[12] = Selectivity index, ratio of CC50 for HEL cells to EC50 for Herpes simplex virus 2 G infected in HEL cells; type: toxicity, cell-based; details: human, read-out: Ratio CC50/EC50; procedure, shortened: as §4
[13] = Selectivity index, ratio of CC50 for HEL cells to EC50 for thymidine kinase-deficient ACV-resistant Herpes simplex virus 1 KOS infected in HEL cells; type: toxicity, cell-based; details: human, read-out: Ratio CC50/EC50; procedure, shortened: as §4
[14] = Selectivity index, ratio of CC50 for HEL cells to EC50 for wild type thymidine kinase expressing Varicella-Zoster virus Oka infected in HEL cells; type: toxicity, cell-based; details: human, read-out: Ratio CC50/EC50
[15] = Selectivity index, ratio of CC50 for HEL cells to EC50 for wild type thymidine kinase-deficient Varicella-Zoster virus 07-1 infected in HEL cells; type: toxicity, cell-based; details: human, read-out: Ratio CC50/EC50
[16] = Selectivity index, ratio of CC50 for HEL cells to EC50 for Human cytomegalovirus Davis infected in HEL cells; type: toxicity, cell-based; details: read-out: Ratio CC50/EC50
Influenza A virus = assay: Antiviral activity against Influenza A virus (H1N1) infected in HEL cells assessed as inhibition of virus-induced cytopathic effect; type: functional, cell-based
Influenza A virus H3N2 = assay: Antiviral activity against Influenza A virus H3N2 infected in HEL cells assessed as inhibition of virus-induced cytopathic effect; type: functional, cell-based
Influenza B virus = assay: Antiviral activity against influenza B virus infected in HEL cells assessed as inhibition of virus-induced cytopathic effect; type: functional, cell-based
[17] = Cytotoxicity against HEL cells assessed as alteration of cell morphology by microscopic analysis; type: cell-based; details: human
Procedure, shortened: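 MCC is the lowest compound concentration causing a microscopically detectable alteration of cell morphology.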

[18] = as §2; type: cell-based; details: human, HEL cells; procedure, shortened: as §3

SMILES | EC50 (Human alphaherpesvirus 1 [1]) [nM] | EC50 (Human alphaherpesvirus 2) [nM] | EC50 (Human alphaherpesvirus 1 [2]) [nM] | EC50 (Human alphaherpesvirus 3 [3]) [nM] | EC50 (Human alphaherpesvirus 3 [4]) [nM] | EC50 (Human betaherpesvirus 5 [5]) [nM] | EC50 (Human betaherpesvirus 5 [6]) [nM] | EC50 (Vaccinia virus) [nM] | CC50 (HEL) [nM] | Activity [7] | Activity (Coxsackievirus B4) | Activity [8] | Activity (Human respirovirus 3) | Activity [9] | Activity (Sindbis virus) | Activity (Punta Toro virus) | Activity (Feline coronavirus) | Activity (Influenza A virus) | Activity (Influenza A virus H3N2) | Activity (Influenza B virus) | further results
CC(C)(C)C(=O)OCOP(=O)(COCCn1cnc(N)nc1=O)OCOC(=O)C(C)(C)C | 840 | 1260 | 730 | 650 | 1320 | 3240 | 970 | 152000 | 46000 | inactive | inactive | inactive | inactive | inactive | inactive | inactive | inactive | inactive | inactive | inactive | selectivity ratio [10]: 14 to 47; selectivity ratio [11]: 37 to 63; selectivity ratio [12]: 37 to 63; selectivity ratio [13]: 37 to 63; selectivity ratio [14]: 35 to 71; selectivity ratio [15]: 35 to 71; selectivity ratio [16]: 14 to 47
CCCCCCCCCCCCCCCCCCOCCOP(=O)(O)COCCn1cnc(N)nc1=O | 350 | 150 | 200 | 320 | 790 | 1120 | 240 | > 100000 | 79200 | inactive | inactive | inactive | inactive | inactive | inactive | inactive | inactive | inactive | inactive | inactive | selectivity ratio [10]: 71 to 330; selectivity ratio [11]: 226 to 528; selectivity ratio [12]: 226 to 528; selectivity ratio [13]: 226 to 528; selectivity ratio [14]: 100 to 248; selectivity ratio [15]: 100 to 248; selectivity ratio [16]: 71 to 330
CCCCCCCCCCCCCCCCNC(=O)[C@@H](N)Cc1ccc(OP(=O)(COCCn2cnc(N)nc2=O)Oc2ccc(C[C@H](N)C(=O)NCCCCCCCCCCCCCCCC)cc2)cc1 | 600 | 400 | 400 | 580 | 290 | 2160 | 480 | > 100000 |  | inactive | inactive | inactive | inactive | inactive | inactive | inactive | inactive | inactive | inactive | inactive | selectivity ratio [10]: 13 to 56; selectivity ratio [11]: 45 to 68; selectivity ratio [12]: 45 to 68; selectivity ratio [13]: 45 to 68; selectivity ratio [14]: 47 to 93; selectivity ratio [15]: 47 to 93; selectivity ratio [16]: 13 to 56
CCOC(=O)[C@H](Cc1ccccc1)NP(=O)(COCCn1cnc(N)nc1=O)N[C@@H](Cc1ccccc1)C(=O)OCC | 32500 | 39500 | 42000 | 29400 | 26800 | 15500 | 7500 | > 100000 | > 100000 | inactive | inactive | inactive | inactive | inactive | inactive | inactive | inactive | inactive | inactive | inactive | MCC [17]: > 100 µM
CC(C)OC(=O)OCOP(=O)(COCCOc1cc(N)nc(N)n1)OCOC(=O)OC(C)C |  | 1010 |  | 320 | 290 | 90100 | 86300 |  |  |  | inactive | inactive | inactive | inactive | inactive | inactive | inactive |  |  |  | MCC [17]: > 202 µM; CC50 at 72 h [18]: 15100 nM
CCOC(=O)[C@H](C)NP(=O)(COCCOc1cc(N)nc(N)n1)N[C@@H](C)C(=O)OCC | 3900 | 3460 | 6300 | 560 | 1690 | 28400 | 17000 | 157000 | 25900 | inactive | inactive | inactive | inactive | inactive | inactive | inactive | inactive | inactive | inactive | inactive | selectivity ratio [10]: ≤ 1; selectivity ratio [11]: 4 to 15; selectivity ratio [12]: 4 to 15; selectivity ratio [13]: 4 to 15; selectivity ratio [14]: 15 to 52; selectivity ratio [15]: 15 to 52; selectivity ratio [16]: ≤ 1
